Rpn11 inh – Rpn11 (PSMD14) deubiquitinase inhibitors, primary screen, biochemical, fluorescence polarization, uHTS; human 26S proteasome, Ub4-pepOG fluorescence polarization; 20S core pre-blocked with epoxomicin; inhibition, % at 20 µM; actives 0.59% (n = 360,000);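 active = inhibition at 20 µM, scaled to each plate's controls, above about 33%, limit read from the data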
TPT1 inh – Candida albicans TPT1 enzyme inhibitors, primary screen, biochemical, fluorescence polarization; recombinant caTPT1, FP RNA substrate dephosphorylation; inhibition, % at 5 µM; actives 0.81% (n = 300,000);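 active = inhibition above the mean of all tested compounds plus 3 SD, set per screening campaign, cut at about 24% in these data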;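 note: plate controls were DMSO alone for no effect and ferristatin control at 100 nM for full effect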
HNF4A DNA FP – change in binding of human HNF4A to DNA, primary screen, biochemical, fluorescence polarization, FITC-DNA | 1 h | activity change, % at 10 µM | actives 0.3% (n = 360,000) | AID 1224865, 2016; in the data active = activity change above about 30%, passing the limit was not always enough
Target sequence (P41235 whole entry, looked up): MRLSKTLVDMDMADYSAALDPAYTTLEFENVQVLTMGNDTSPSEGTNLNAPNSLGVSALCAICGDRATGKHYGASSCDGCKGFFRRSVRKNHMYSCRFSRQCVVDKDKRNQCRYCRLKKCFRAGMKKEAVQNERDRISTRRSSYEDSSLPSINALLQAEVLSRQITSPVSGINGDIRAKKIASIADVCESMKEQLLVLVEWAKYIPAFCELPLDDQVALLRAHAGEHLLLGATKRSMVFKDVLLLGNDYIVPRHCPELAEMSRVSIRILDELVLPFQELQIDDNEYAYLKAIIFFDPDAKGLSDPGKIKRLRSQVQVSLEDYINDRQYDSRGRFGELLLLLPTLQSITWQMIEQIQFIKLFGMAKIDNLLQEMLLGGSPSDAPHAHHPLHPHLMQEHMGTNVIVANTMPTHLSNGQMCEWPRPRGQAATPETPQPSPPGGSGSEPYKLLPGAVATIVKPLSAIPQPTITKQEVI
XiGFP reactiv – activators of inactive X chromosome reactivation, primary screen, imaging, XiGFP fibroblasts, GFP high-content imaging, set 2; actives 0.055% (n = 360,000); XiGFP mouse fibroblasts, % GFP-positive cells imaging, 3 d; cells co-treated with 5-aza-dC sensitizer; scaled so ellipticine positive control = 100%; activation, % at 7.58 µM;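 active = mean normalized replicate activation at least 10% and every replicate at or above 10%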;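 note: 0% = median of on-plate neutral control wells and 100% = ellipticine 6 µM median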
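Schedule: 3 d treatment, 15 min room-temperature fixation; system: 68-5-11 XiGFP fibroblast line; buffer or medium: DMEM plus 5-aza-dC sensitizer; control set: ellipticine 6 µM positive control; compound: one concentration, pinned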
aDG glyco up – activators of alpha-DG glycosylation, primary screen, uHTS, Pro5-aDG cells, AlphaScreen | actives 0.22% (n = 360,000) | alpha-DG glycosylation AlphaScreen (IIH6); 0% Pro5, 100% B10-LARGE cell signal | AID 624168, 2012 | activation, % at 10 µM;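 active = activation of at least 8% versus controls, or a plate z-score of at least 8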;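 note: Pro5 are CHO cells carrying HIG-tagged alpha-DG that lacks glycosylation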
CSN inh – inhibitors of CSN-mediated cullin deneddylation, primary screen, biochemical, fluorescence polarization, uHTS; COP9 signalosome complex subunit 5 (Homo sapiens), Q92905; Purified CSN, SCF-Nedd8-OG deneddylation; inhibition, % at 12.5 µM; actives 0.38% (n = 360,000); AID 651999, 2013;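 active = pattern-corrected inhibition above about 35%, with an unprinted fluorescence ratio check between 0.5 and 1.5, limit read from the data, passing the limit was not always enough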;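 note: 0% = enzyme with substrate and 100% = substrate without enzyme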
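Test system: purified human Csn5 enzyme expressed in HEK293T cells. Amount: 0.24 nM enzyme. Reagent: SCFSkp2-Nedd8OG substrate at 10 nM final. Schedule: 90 min incubation of compound, enzyme and substrate at room temperature. Detection: fluorescence polarization. Read-out: % inhibition of substrate cleavage by Csn5.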
CSN deneddyl val – Csn5 deneddylation inhibitors, confirmation, biochemical, fluorescence polarization, single concentration, SCF-Nedd8OG substrate; inhibition, % at 16.6 µM; Csn5 deneddylation of SCF-Nedd8OG, 90 min; actives 62% (n = 540); shares compounds with CSN inh; AID 720654, 2013; in the data active = inhibition above about 50%;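 note: 0% = DMSO with enzyme and 100% = no enzyme wells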
MMP2 cntr CSN – MMP-2 protease inhibition counter-screen, confirmation, counter-screen for CSN deneddylation inhibitor project, biochemical, fluorescence, single concentration. shares compounds with CSN inh. recombinant MMP-2, FRET substrate fluorescence, 60 min. actives 33% (n = 540). inhibition, % at 16.6 µM. AID 720655, 2013;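 active = corrected plate-normalized z-score of 5 or more, or -5 or less, or inhibition of 15% or more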;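 note: plate controls were DMSO wells with enzyme for no effect and buffer wells lacking MMP-2 for full effect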
Thrombin cntr – thrombin (bovine) inhibition, counter-screen for CSN hits; actives 49% (n = 540); bovine thrombin cleavage of Ub4-pepOG, fluorescence polarization; inhibition, % at 16.6 µM; AID 720656; shares compounds with CSN inh;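 active = inhibition at or above a set limit, with a fluorescence interference ratio between 0.5 and a set maximum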
* marks the source's active call; other numbers are inactive results; x = no result shown; + = active, no number; ! = repeats disagree. Sampled rows, rich in hits. Any-hit rate of the full collection: about 1.3%.

SMILES	Rpn11 inh	TPT1 inh	HNF4A DNA FP	XiGFP reactiv	aDG glyco up	CSN inh	CSN deneddyl val	MMP2 cntr CSN	Thrombin cntr
S=C(NCCN1CCOCC1)Nc1ccc(Cl)cc1Cl	-5	-2	-1	0	0	2	x	x	x
C[C@@H]1CN([C@H](C)CO)C(=O)c2cc(-c3ccccc3)cnc2O[C@H]1CN(C)C(=O)C1CCOCC1	x	x	x	0	x	x	x	x	x
COc1cccc(-n2c(C)cc(/C=C3/C(=N)N4C(=NC3=O)SN=C4S(C)(=O)=O)c2C)c1	33	20	18	0	0	15	x	x	x
C[C@@H]1CN([C@@H](C)CO)C(=O)Cc2cc(NC(=O)C3CCCCC3)ccc2O[C@H]1CN(C)C(=O)Nc1ccc(F)cc1	x	x	x	-1	x	x	x	x	x
O=C(O)CN1C(=O)/C(=C/c2ccc(SCc3ccccc3)o2)SC1=S	x	x	135	0	0	87*	88*	13	96*
Cc1cc(/C=N/NC(=O)C(O)(c2ccccc2)c2ccccc2)c(C)n1-c1cccc(C(=O)O)c1	37	15	-6	0	0	41*	59*	8	7
C[C@H](CO)N1C[C@H](C)[C@@H](CN(C)CC2CC2)Oc2c(NC(=O)NC3CCCCC3)cccc2C1=O	x	x	x	0	x	x	x	x	x
O=C(O)CN1C(=O)/C(=C/C=C/c2ccccc2)SC1=S	1	0	2	0	0	10	x	x	x
COc1cc(NCCCCCCN)c2ncccc2c1OC	32	x	25	0	7	86*	x	-20	-41
CCCN(C)C[C@H]1Oc2ncc(C#CC3CC3)cc2C(=O)N([C@@H](C)CO)C[C@@H]1C	x	x	x	0	x	x	x	x	x
O=c1c2c3c(sc2[nH]c(=S)n1Cc1ccco1)CCC3	7	3	-12	0	0	45*	92*	34*	-2
Cc1nnsc1C(=O)N/N=C/c1ccc2ccccc2c1O	x	110*	67*	1	1	68*	36	-34*	77*
O=C(O)CC/C(=C/c1cccc(NC(=O)c2ccccc2Cl)c1)c1nc2ccccc2s1	14	x	6	0	0	8	x	x	x
COc1ccc(OC)c(N2C(=O)[C@@H]3C(c4ccccc4Cl)=NO[C@@H]3C2=O)c1	-3	7	-36	x	0	40*	69*	12	7
O=C(CCN1C(=O)/C(=C/c2ccco2)SC1=S)Nc1ccc(O)cc1C(=O)O	13	x	-38	0	0	43*	77*	14	10
O=C1C2C(C(=O)N1/N=C/c1cc([N+](=O)[O-])c(O)cc1O)C1C=CC2C12CC2 (stereo unspecified)	-23	-3	-18	0	0	36*	71	17*	10
C[n+]1cccc2c(Br)ccc([O-])c21	4	-4	-1	0	0	45*	103*	4	-10
CN(C)c1ccc(/C=C/c2cc[n+](C)cc2)cc1	x	11	68*	x	0	51*	55*	-34*	58*
Cc1nc2ccccc2c(=O)n1Cc1ccco1	2	0	-2	0	0	-1	x	x	x
CC1(C)CC[C@]2(C(=O)n3ccnc3)CC[C@]3(C)[C@H](C(=O)C=C4[C@@]5(C)C=C(C#N)C(=O)C(C)(C)[C@@H]5CC[C@]43C)[C@@H]2C1	4	x	-19	0	0	39*	56*	0	8
CCOc1ccc(/C=C/C2=Cc3c(sc(NC(=O)CSc4n[nH]c(N)n4)c3C#N)C(C)(C)C2)cc1	x	57*	42*	x	0	44*	72*	7	35*
Cc1ccc(S(=O)(=O)/N=C2/NC(=O)/C(=C/c3cc([N+](=O)[O-])ccc3O)S2)cc1	x	64*	25	0	0	55*	53*	-44*	31*
Cc1cccc2cc(C#N)c(SCC(=O)N3CC(=O)Nc4ccccc43)nc12	25	12	8	x	0	10	x	x	x
Cc1ccc(-c2csc(NC(=O)/C=C/c3ccco3)c2C(=O)O)cc1	12	1	-3	0	0	42*	67*	8	0
O=c1[nH]c(Nc2ccc(F)cc2)cc2ccccc12	12	21	1	x	0	35*	73*	9	-34
SMILES	Rpn11 inh	TPT1 inh	HNF4A DNA FP	XiGFP reactiv	aDG glyco up	CSN inh	CSN deneddyl val	MMP2 cntr CSN	Thrombin cntr
COc1ccc2c3c([nH]c2c1)[C@@H](CO)N(C(=O)c1cccc(F)c1)CC31CCN(C(=O)c2ccccc2)CC1	x	x	x	0	x	x	x	x	x
CN(C)c1ccc2cc(S(=O)(=O)O)cc(O)c2c1	-7	x	-18	0	0	35*	75*	4	1
CNc1ccc(Br)cc(C(=O)/C=C/c2ccc3c(c2)OCO3)c1=O	-6	18	-9	x	0	44*	71*	-1	20*
O=C(O)c1ccc(-n2cccc2/C=C2/SC(=O)N(CC(=O)N3CCCC3)C2=O)cc1	17	4	-55	0	0	43*	x	31*	11
COc1ccc(NC(=O)N[C@H]2CC[C@@H](CCn3cc(-c4ccccc4)nn3)O[C@H]2CO)cc1	x	x	x	1	x	x	x	x	x
COc1ccc2c(c1)CCc1sc(NC(=O)c3ccco3)nc1-2	-7	2	1	x	0	1	x	x	x
COc1cc(/C=N/NC(=O)Cc2cccs2)c([N+](=O)[O-])cc1OC	-14	-2	0	0	0	-12	x	x	x
